In ChEMBL document CHEMBL4406805, “Development of Inhibitors against Mycobacterium abscessus tRNA (m1G37) Methyltransferase (TrmD) Using Fragment-Based Approaches” (J Med Chem, 2019):
pKd: −log10 of the molar value. Converted amounts (≈) assume the structure as drawn. The source made the active and inactive calls. The calls are words filed in the database; no cut-off is given here.

Columns and labels:
[1] = test system: Mycobacteroides abscessus; experiment: Binding affinity to Mycobacterium abscessus N-terminal His-tagged 3C protease linked full length tRNA (m1-G37) methyltransferase expressed in Escherichia coli BL21(DE3) assessed as change in melting temperature at 5 mM by SYPRO Orange dye based DSF assay
How it was run: (§1)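 DSF with 10 μM Mab TrmD (His-tag cleaved) in 50 mM HEPES pH 7.5, 500 mM NaCl, 5x SYPRO Orange. Final DMSO was 5%, either as ligand stock or as DMSO alone. Samples were ramped from 25 to 95 °C in 0.5 °C steps of 30 s. ΔTm was taken relative to the DMSO control.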

[2] = test system: Mycobacteroides abscessus; experiment: Binding affinity to Mycobacterium abscessus N-terminal His-tagged 3C protease linked full length tRNA (m1-G37) methyltransferase expressed in Escherichia coli BL21(DE3) after 15 mins by mass Spectrometry
How it was run: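 Native nanoESI-MS. His-tag was removed with 3C protease before IMAC and gel filtration. TrmD was exchanged into 200 mM ammonium acetate pH 7.0. Protein (20 μM in titration) was equilibrated at room temperature for at least 15 min alone or with ligand (12.5–100 μM; 100 μM for screening) in 5% DMSO. Read-out was ligand occupancy (singly or doubly bound) of the 13+ and 14+ charge states.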

[3] = test system: Mycobacteroides abscessus; experiment: Binding affinity to Mycobacterium abscessus N-terminal His-tagged 3C protease linked full length tRNA (m1-G37) methyltransferase expressed in Escherichia coli BL21(DE3) assessed as change in melting temperature at 100 uM by SYPRO Orange dye based DSF assay; how it was run: as §1
[4] = Binding affinity to Mycobacterium abscessus N-terminal His-tagged 3C protease linked full length tRNA (m1-G37) methyltransferase expressed in Escherichia coli BL21(DE3) by isothermal titration calorimetry; set-up: species or system Mycobacteroides abscessus
How it was run: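 ITC at 25 °C. TrmD (33 or 100 μM in cell) was dialysed overnight at 4 °C into 50 mM HEPES pH 7.5, 500 mM NaCl, 5% glycerol, with final DMSO 2–10%. Ligand:protein was 10–20:1. A 0.2 μL injection was discarded, followed by 19×2 or 39×1 μL injections at 60–150 s spacing. No-protein blanks were subtracted. Data were fitted to a one-site model (N fixed at 1 for weak binders). Mostly n = 1 with fit error; SD when n > 1.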

[5] = test system: Mycobacterium tuberculosis; experiment: Antimycobacterial activity against Mycobacterium tuberculosis H37Rv incubated for 2 weeks in presence of GAST-Fe medium; assay type: functional; conditions: 336 h
[6] = test system: Mycobacterium tuberculosis; experiment: Antimycobacterial activity against Mycobacterium tuberculosis H37Rv incubated for 2 weeks in presence of 7H9/glucose medium; assay type: functional; conditions: 336 h
[7] = Antimycobacterial activity against Mycobacterium abscessus subsp. abscessus ATCC 19977 by CLSI M07-A9 protocol based method; assay type: functional; conditions: Mycobacteroides abscessus
[8] = test system: Mycobacterium tuberculosis; experiment: Antimycobacterial activity against Mycobacterium tuberculosis H37Rv incubated for 2 weeks in presence of 7H9/DPPC medium; assay type: functional; conditions: 336 h
[9] = test system: Mycobacterium tuberculosis; experiment: Antimycobacterial activity against Mycobacterium tuberculosis H37Rv incubated for 2 weeks in presence of 7H9/ADC medium; assay type: functional; conditions: 336 h
[10] = test system: Mycobacteroides abscessus; experiment: Binding affinity to Mycobacterium abscessus N-terminal His-tagged 3C protease linked full length tRNA (m1-G37) methyltransferase expressed in Escherichia coli BL21(DE3) by reverse isothermal titration calorimetry
How it was run: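 Reverse ITC at 25 °C. 420 μM TrmD was injected into 35 μM ligand in the cell. Buffer was 50 mM HEPES pH 7.5, 500 mM NaCl, 5% glycerol with DMSO; blank titrations were subtracted. Data were fitted to a one-site binding model, otherwise as for forward titrations.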

Structure (SMILES) | ΔTm [3] [°C] | pKd [4] | further results
Cc1ccc(-c2cc(N)[nH]n2)cc1 |  |  | ΔTm [1]: 1.4 °C
N#Cc1c(N)n[nH]c1-c1ccc2ccn(Cc3ccccc3)c2c1 | 10.1 |  | Activity [2]: Active
O=C(OCc1ccc([N+](=O)[O-])cc1)c1cn[nH]c1 | 0.4 |  | 
OB(O)c1ccc2cc[nH]c2c1 |  | 3.59 | ΔTm [1]: 4 °C
COc1cccc(-c2cc(N)n[nH]2)c1 |  |  | ΔTm [1]: -0.5 °C
N#Cc1c(N)n[nH]c1-c1ccc2ccn(Cc3ccc(CN4CCOCC4)cc3)c2c1 | 12.6 |  | MIC [5]: 50 µM; MIC [6]: 100 µM; MIC [7]: 50 µM (≈ 20.6 µg/mL); MIC [8]: 50 µM; MIC [9]: > 100 µM
N#Cc1c(N)n[nH]c1-c1ccc2cc[nH]c2c1 | 4.4 | 5.30 | 
N#Cc1cccc(COC(=O)c2cn[nH]c2)c1 | 2.8 | 4.52 | 
CCOc1cccc(COC(=O)c2cn[nH]c2)c1 | 3.1 | 4.96 | 
Nc1cc(-c2ccc3ccn(Cc4ccc(CN5CCCCC5)cc4)c3c2)[nH]n1 | 7.2 |  | MIC [5]: 50 µM; MIC [6]: 25 µM; MIC [7]: 50 µM (≈ 19.3 µg/mL); MIC [8]: 12.5 µM; MIC [9]: > 100 µM
COC(=O)COc1cccc(COC(=O)c2cn[nH]c2)c1 | 2.6 | 5.00 | 
O=C(OCc1ccccc1)c1cn[nH]c1 | 3.1 | 4.48 | 
O=C(OCc1cccc(OCc2ccccn2)c1)c1cn[nH]c1 | 2.5 |  | 
COc1cccc(Cn2ccc3ccc(-c4cc(N)n[nH]4)cc32)c1 | 4.6 | 4.89 | 
N#Cc1c(N)n[nH]c1-c1ccc2ccn(Cc3ccc(CN4CCCC4)cn3)c2c1 | 12 | 4.04 | MIC [7]: 50 µM (≈ 19.9 µg/mL)
N#Cc1c(N)n[nH]c1-c1ccc2ccn(Cc3ccc(CN4CCCCC4)cc3)c2c1 | 12.6 |  | MIC [5]: 50 µM; MIC [6]: 25 µM; MIC [7]: 50 µM (≈ 20.5 µg/mL); MIC [9]: 100 µM
N#Cc1c(N)n[nH]c1-c1ccc2ccn(Cc3cccnc3)c2c1 | 10.5 | 6.74 | 
CN1CCCCC1Cn1ccc2ccc(-c3[nH]nc(N)c3C#N)cc21 (racemic) | 8.8 | 6.23 | 
CN1CCCC(Cn2ccc3ccc(-c4[nH]nc(N)c4C#N)cc32)C1 (racemic) | 10.9 | 6.44 | Activity [10]: Active
N#Cc1c(N)n[nH]c1-c1ccc2ccn(Cc3cccnc3O)c2c1 | 5.5 | 5.49 | 
Nc1cc(-c2ccc3ccn(Cc4ccccc4)c3c2)[nH]n1 | 3.4 | 4.72 | Activity [2]: Active
COc1cc(COC(=O)c2cn[nH]c2)cc(-c2cccnc2)c1 | 3.8 | 5.17 | 
O=C(OCc1cccc(OCCc2ccccc2)c1)c1cn[nH]c1 | 3 |  | 
Cc1c(N)n[nH]c1-c1ccc2ccn(Cc3ccc(CN4CCCC4)cc3)c2c1 | 6.1 |  | 
CC(C)N1CCN(Cc2ccc(Cn3ccc4ccc(-c5[nH]nc(N)c5C#N)cc43)cc2)CC1 | 11.9 |  | MIC [5]: 6.3 µM; MIC [6]: 2.3 µM; MIC [7]: 50 µM (≈ 22.7 µg/mL); MIC [8]: 1.6 µM; MIC [9]: 12.5 µM

Structure (SMILES) | ΔTm [3] [°C] | pKd [4] | further results
NC(=O)c1ccccc1Cn1ccc2ccc(-c3cc(N)n[nH]3)cc21 | 1.4 |  | 
CCOC(=O)c1cn[nH]c1 | 0.4 | 4.05 | ΔTm [1]: 4 °C
COc1ccc(Cn2ccc3ccc(-c4cc(N)n[nH]4)cc32)cc1 | 3.4 | 4.23 | 
COc1cccc(COC(=O)c2cn[nH]c2)c1 | 3.5 | 4.85 | 
Nc1cc(-c2ccc3cc[nH]c3c2)[nH]n1 | 1.1 | 3.96 | ΔTm [1]: 4.8 °C
COC(=O)c1ccc(COC(=O)c2cn[nH]c2)cc1 | 0.9 |  | 
N#Cc1c(N)n[nH]c1-c1ccc2ccn(Cc3ccccn3)c2c1 | 8.3 | 6.30 | 
COc1cc(COC(=O)c2cn[nH]c2)cc(Cc2cccnc2)c1 | 3 | 4.92 | 
N#Cc1c(N)n[nH]c1-c1ccc2ccn(Cc3ccnc4ccccc34)c2c1 | 10.3 |  | 
N#Cc1c(N)n[nH]c1-c1ccc2ccn(Cc3ccc(CN4CCCC4)cc3)c2c1 | 12.9 | 4.57 | Activity [2]: Active; MIC [6]: 25 µM; MIC [7]: 50 µM (≈ 19.8 µg/mL); MIC [8]: 12.5 µM; MIC [9]: > 100 µM
O=C(O)c1ccc2cc[nH]c2c1 |  |  | ΔTm [1]: -0.6 °C
CCOC(=O)c1cnn(CC#Cc2cc(COC(=O)c3cn[nH]c3)cc(OC)c2)c1 | 9.6 | 5.34 | 
Nc1cc(-c2ccccc2)n[nH]1 |  |  | ΔTm [1]: 1.5 °C
Nc1cc(-c2ccc3ccn(Cc4ccccn4)c3c2)[nH]n1 | 3.1 | 4.92 | 
COc1ccc(-c2cc(N)[nH]n2)cc1 |  | 3.77 | ΔTm [1]: 3 °C
N#Cc1c(N)n[nH]c1-c1ccc2c(Cl)cn(Cc3cccnc3)c2c1 | 5.8 | 5.07 | 
OB(O)c1ccc2[nH]ccc2c1 |  |  | ΔTm [1]: 1.3 °C
CCNC(=O)c1cn[nH]c1 |  |  | ΔTm [1]: 0.4 °C
Nc1cc(-c2ccc3ccn(Cc4ccc(CN5CCCC5)cc4)c3c2)[nH]n1 | 7 | 3.31 | MIC [5]: 25 µM; MIC [6]: 12.5 µM; MIC [7]: 50 µM (≈ 18.6 µg/mL); MIC [8]: 6.3 µM; MIC [9]: 100 µM
CN1CCN(Cc2ccc(Cn3ccc4ccc(-c5[nH]nc(N)c5C#N)cc43)cc2)CC1 | 12 | 4.14 | MIC [5]: 25 µM; MIC [6]: 12.5 µM; MIC [7]: 50 µM (≈ 21.3 µg/mL); MIC [8]: 6.3 µM
N#Cc1ccccc1Cn1ccc2ccc(-c3cc(N)n[nH]3)cc21 | 4.4 | 4.92 | 
COc1cc(COC(=O)c2cn[nH]c2)cc(N2CCCC2)c1 | 3 | 5.00 | 
N#Cc1c(N)n[nH]c1-c1ccc2ccn(Cc3ccncc3)c2c1 | 11.5 | 6.92 | MIC [5]: 50 µM; MIC [7]: 50 µM (≈ 15.7 µg/mL); MIC [9]: > 100 µM
N#Cc1c(N)n[nH]c1-c1ccc2ccn(Cc3ccc(O)nc3)c2c1 | 8.3 | 5.89 | 
